Structures are written as SMILES.

Results on 99 compounds are retold here after ChEMBL document CHEMBL4513216, “Probing the Open Global Health Chemical Diversity Library for Multistage-Active Starting Points for Next-Generation Antimalarials” (ACS Infect Dis, 2020).

A short description of this data set: Toxicity liver stage against HepG2, at 10uM. Also noted: test concentration 10 uM, cell line HepG2-A16-CD81EGFP. Particulars: human, HepG2-A16-CD81EGFP cells; read-out: INHIBITION
Format: cell-based. In outline:
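Uninfected HepG2-A16-CD81EGFP cells, 3 × 10^3 per well, 1536-well, plated on prespotted compound at 10 μM final, parasite-free screening media added to match infected plates; puromycin 10 μM positive, DMSO 0.5% negative; run in parallel with 48 h PbLuc assay at 37 °C, 5% CO2; viability by CellTiter-Glo luminescence, normalized to controls.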
Take `CCOC(=O)CCn1cnc2onc(-c3cc(OC)ccc3Cl)c2c1=O`: the cytotoxicity at 10 µM was -19%. As for `COCc1cc(CC2(NC3CCN(C)CC3)COC2)no1`, the cytotoxicity at 10 µM was -4.12%. `O=C(NC[C@H]1OC[C@@H](NC(=O)c2ccccc2)[C@@H]1O)c1ccncc1`: the cytotoxicity at 10 µM came to 2.55%.

On to `CN(C)C(=O)c1cc(-c2ccncc2)[nH]n1`, for which the cytotoxicity at 10 µM came out at 0.676%. Regarding `O=C1CC(c2ccc(C(=O)O)cc2)c2cnn(Cc3ccco3)c2N1` (centres undefined), the cytotoxicity at 10 µM was -0.869%. Take `COc1ccc(-n2nnc(C(N)=O)n2)cc1`: the cytotoxicity at 10 µM is 8.13%. Consider `Cc1nc(N(C)C)nc(C)c1NS(=O)(=O)c1ccc(F)cc1F`, for which the cytotoxicity at 10 µM was -3.58%.

For the compound `CCn1cc2c(n1)C(COCC1CC1)CN(C(=O)c1cc(C)on1)C2` (centres undefined), the cytotoxicity at 10 µM came out at 17.8%. As for `CC(C)NC(=O)c1ccc2c(c1)C(c1nc[nH]n1)CN2C` (centres undefined), the figure is -141%; as for `COCC1c2nnn(CC3CC3)c2CCN1C(=O)c1cc(C)on1` (centres undefined), -132%; as for `Cc1noc(C2CCC3(CCN(C(=O)c4ccnnc4)CC3)O2)n1` (centres undefined), 6.69%. The figure for `COCCN1CCO[C@H]2[C@H](OCc3cccc(C)n3)CC[C@@H]21` is -1.01%; for `COC(=O)Cn1nc(-c2ccccc2F)ccc1=O` it is 8.01%.

Consider `CCc1nn(-c2cc(Oc3cccc(C)c3)nc(C)n2)c(N)c1C#N`, for which the cytotoxicity at 10 µM is -9.8%. As for `Cn1cccc1C(=O)N1CCN(CC2CC2)c2ncccc2C1`, the figure is -21.9%. Take `CN(C)C(=O)COCc1cncc2c1CCN(Cc1nccn1C)C2`: the cytotoxicity at 10 µM is -7.61%. With `Cc1ccc2cnn(CCC(=O)Nc3c(C)nn(C)c3C)c2c1`, the cytotoxicity at 10 µM was -13.4%. Turning to `Cc1occc1C(=O)N1CCCC(C2=Nc3ccccc3S(=O)(=O)N2)C1` (centres undefined), the cytotoxicity at 10 µM amounted to 4.03%. On to `CNC(=O)C1(C)CN(c2nnc(C)c3ccccc23)CCO1` (centres undefined), for which the cytotoxicity at 10 µM is -1.61%. Consider `Cc1nc(C2CCCN(S(C)(=O)=O)C2)sc1Br` (centres undefined), for which the cytotoxicity at 10 µM was -10.3%. As for `CC(C)(C)C(=O)N1CCCC1c1nccnc1Cl` (centres undefined), the figure is 2.83%; as for `CN(C)S(=O)(=O)N1CCC(C)(c2ncc(C(N)=O)s2)CC1`, -0.318%; as for `Cc1c(CN2CCCC2(C)C(=O)N2CCOCC2)cnn1C` (centres undefined), -6.29%. As to `O=C(CCN1CCc2ccccc21)N1C[C@@H](O)[C@H](N2CCOCC2)C1`, the cytotoxicity at 10 µM was determined as 1.23%. For `Cc1c[nH]c(C2COCCN2S(=O)(=O)c2cn[nH]c2)n1` (centres undefined), the cytotoxicity at 10 µM was -22.8%. Consider `CS(=O)(=O)NC[C@]1(O)CCN(C(=O)Cc2cccs2)C[C@H]1O`, for which the cytotoxicity at 10 µM was -17.9%. In the case of `Cc1cc(C)nc(C2CCN(C(=O)c3c(C)noc3C)C2)n1` (centres undefined), the cytotoxicity at 10 µM was -4.34%.

For `Cc1cc(N(C)C)nc(C2(C)CCCN2C(=O)c2cncnc2C)n1` (centres undefined), the cytotoxicity at 10 µM is -11.3%. Regarding `Cc1ccnc(NC(=O)c2c(C)oc(C)c2C)c1`, the cytotoxicity at 10 µM was found to be 17.2%. `CC(C)(C)c1cnc(CN2CCCS(=O)(=O)CC2)o1`: the cytotoxicity at 10 µM is -3.97%. On to `c1cc(CNCCC2CCCO2)ccn1` (centres undefined), for which the cytotoxicity at 10 µM is -0.95%. For `CC(c1ccc(F)cc1F)N1CCN(CCC(=O)NC(N)=O)CC1` (centres undefined), the cytotoxicity at 10 µM is -8.58%. The figure for `CNC(=O)C1CCCCN1C(=O)Cc1csc(-c2ccc(C)o2)n1` (centres undefined) is 8.61%; for `CCN(CCC#N)Cn1ncc2cn(-c3ccccc3)nc2c1=O` it is -14.5%. `CC(CNC(=O)CCn1cncn1)N1CCc2ccccc21` (centres undefined): the cytotoxicity at 10 µM is -157%. As for `Cc1ccc(C)n1-c1ccsc1C(=O)NCC(=O)N1CCCC1`, the figure is -143%; as for `O=C(C1COCCO1)N1CCN(CC(F)(F)F)c2ccccc21` (centres undefined), 7.36%; as for `CCc1noc(Cn2c(=O)c3c(C(F)(F)F)cc(C)nc3n2C)n1`, -3.44%. With `Cc1ccc(NC(=O)N2CCCN(C(N)=O)CC2)s1`, the cytotoxicity at 10 µM is -6.58%. Regarding `O=C(CN1CCS(=O)(=O)CC1)NC1CCCCc2ccccc21` (centres undefined), the cytotoxicity at 10 µM turned out to be 7.28%.

Consider `Cc1ncsc1C(=O)NCCNC(=O)OC(C)(C)C`, for which the cytotoxicity at 10 µM was 4.73%. For the compound `NC(=O)C1CCCN1Cc1cccc(NC(=O)c2cccs2)c1` (centres undefined), the cytotoxicity at 10 µM is -12.7%. As to `CCN(CC)CCNC(=O)c1cnc(-c2ccccc2)nc1`, the cytotoxicity at 10 µM turned out to be 12.4%.

Regarding `O=S(=O)(NCC1COc2ccccc2C1)N1CCCCC1` (centres undefined), the cytotoxicity at 10 µM was -0.628%. The figure for `COc1c(CNCc2cccnc2N2CCOCC2)c(C)nn1C` is -151%; for `Cc1cc(C)n(CC2CN(Cc3cccc(C#N)c3)CCO2)n1` (centres undefined) it is -3.46%. On to `CCc1nnc2n1CC(CNCc1nc(C)c(C)o1)CC2` (centres undefined), for which the cytotoxicity at 10 µM is -16%. For the compound `CCc1ccc(CNc2ccccc2CN2CCC(O)CC2)o1`, the cytotoxicity at 10 µM was found to be 4.34%. `CC(C(=O)NCC1CCN(c2ccncc2)CC1)S(C)(=O)=O` (centres undefined): the cytotoxicity at 10 µM worked out at 17.4%. On to `CC(CCS(C)(=O)=O)NC(=O)NCc1ccc2ccccc2c1` (centres undefined), for which the cytotoxicity at 10 µM is -137%. As for `Cc1ccc(C(=O)NCC2COCCO2)c(=O)[nH]1` (centres undefined), the figure is 10.9%; as for `CCC1CN(CC(=O)NC(C)C)CCO1` (centres undefined), 2.16%.

In the case of `O=C(c1cnccn1)N(CCO)Cc1cc(Br)ccc1F`, the cytotoxicity at 10 µM was determined as 5.64%. The figure for `CCCn1nnnc1COc1ccc(C(=O)OC)cc1OC` is -1.9%; for `CCNc1nnc(SC(C(=O)NCc2cccnc2)C(C)C)s1` (centres undefined) it is -13.3%; for `N#Cc1c(F)cccc1N1CCN(C(=O)Nc2nncs2)CC1` it is -0.908%. In the case of `O=C(NCc1cc[nH]n1)NCC(c1ccccc1Cl)N1CCCC1` (centres undefined), the cytotoxicity at 10 µM turned out to be 14.7%. As for `O=C(NCc1ccccc1CN1CCC(O)CC1)Nc1cccnc1`, the cytotoxicity at 10 µM is -8.8%. As for `CNC(=O)CS(=O)(=O)Cc1coc(-c2ccc(OC)cc2)n1`, the cytotoxicity at 10 µM was -2.95%.

With `CCSc1cc(C(=O)NCCC(=O)Nc2ccccn2)ccn1`, the cytotoxicity at 10 µM is -8.62%. As for `CCc1nc(CN2CCCN(c3nc4ccccc4o3)CC2)no1`, the figure is -22.5%.

For `CCOc1ncccc1NC(=O)c1sccc1C`, the cytotoxicity at 10 µM was -16.1%. Consider `CN(C)CCCN1CC2(CCN(C3CCCOC3)CC2)OC1=O` (centres undefined), for which the cytotoxicity at 10 µM is -5%. Take `CCc1nc(C)sc1C(=O)N1CCN(c2ncccc2C)CC1`: the cytotoxicity at 10 µM turned out to be 1.39%. As for `Cc1cc(N(C)Cc2c(C)noc2C)n2nc(C)c(C)c2n1`, the cytotoxicity at 10 µM was 5.44%.

For `CC(C)(C)c1cc(=O)[nH]c(-c2ccccc2CN2CCCCCC2)n1`, the cytotoxicity at 10 µM was -42%. The figure for `Cc1nc(N)sc1C(=O)N1CCCC(COc2ccc(F)cc2)C1` (centres undefined) is -143%; for `CN(CCCc1ccccc1)C(=O)c1ccccc1NCC(=O)O` it is -6.96%. The figure for `CCS(=O)(=O)c1ncc(CN(C)CCc2ccccn2)n1CCOC` is -3.98%.

On to `Cc1cccc(-c2nc3cc(S(=O)(=O)N4CCCC4)ccc3n2C)n1`, for which the cytotoxicity at 10 µM was 16.8%.

For the compound `CNc1cc(-c2ccc(COCCN)cc2)c2cc[nH]c2n1`, the cytotoxicity at 10 µM is 5.89%. As for `COCc1nc(CNc2cc(C)nc(-c3ccccc3)n2)no1`, the figure is 7.06%; as for `COCc1ncn(Cc2nc(-c3ccco3)oc2C)n1`, -8.53%. With `COc1ccc(Cl)cc1CN(C)C(=O)CN1C(=O)CCC1C` (centres undefined), the cytotoxicity at 10 µM turned out to be 0.277%. The figure for `CCC[C@@H]1CN(Cc2ccccc2SC)C[C@H]1NC(C)=O` is -5.73%; for `CC(C)(N)c1cn(C2CCN(C3CCSCC3)CC2)nn1` it is -10.7%; for `COCCOCC(=O)N1CCC2(CCCN(C3CCOCC3)C2=O)C1` (centres undefined) it is -133%. Regarding `Cc1cnc(Cn2cc(-c3cccc(C(C)N(C)C)c3)nn2)cn1` (centres undefined), the cytotoxicity at 10 µM was -0.807%.

Take `CN(C(=O)CCc1ccncc1)C1CCCN(CCc2ccccc2)C1` (centres undefined): the cytotoxicity at 10 µM was -13.5%. As for `CCc1ccc(-c2c(C)c(-c3cnn(C)c3)nc(N)c2C#N)o1`, the cytotoxicity at 10 µM was -133%.

For `O=C(O)c1cc(-c2ccncc2)cc(S(=O)(=O)N2CCCCCC2)c1`, the cytotoxicity at 10 µM stood at 2.05%.

Consider `CCNC(=O)[C@@H]1C[C@@H](NC(=O)c2cccn2C)CN1CCCSC`, for which the cytotoxicity at 10 µM is -122%. With `Cc1cnn(CC2CN(Cc3cccnc3)CCO2)c1` (centres undefined), the cytotoxicity at 10 µM is -3.27%.

Regarding `CC(C)CC(=O)NS(=O)(=O)c1ccc2c(c1)OCCCO2`, the cytotoxicity at 10 µM was -9.02%.

Consider `Cc1ccc(NC2CCN(C(=O)COC3CCCCC3)CC2)nn1`, for which the cytotoxicity at 10 µM came out at 5.94%. On to `Cc1nc(C2CCCN2C(=O)CCCn2cncn2)no1` (centres undefined), for which the cytotoxicity at 10 µM worked out at 6.62%. The figure for `CN(C(=O)c1ccc(-n2ncc(C#N)c2N)cc1)C1CCCC1` is -5.1%; for `CN(Cc1ccccn1)CC1CCCN1c1cccnn1` (centres undefined) it is 2.43%. For `COc1ccc(CC(=O)N2CCCCC2Cn2cccn2)cc1` (centres undefined), the cytotoxicity at 10 µM was -11.3%. With `CCn1cnnc1CNC(=O)N1CCCCCC1`, the cytotoxicity at 10 µM is -7.36%. As for `COCc1nc(CN2CCOC(CN(C)c3cccnn3)C2)cs1` (centres undefined), the figure is 1.55%. `CC(=O)Nc1nc(C(=O)NC(C)c2cccnc2)cs1` (centres undefined): the cytotoxicity at 10 µM was -4.21%. As for `CC(C)c1noc(C(C)N2CCN(Cc3cccc(C#N)c3)CC2)n1` (centres undefined), the cytotoxicity at 10 µM was -14.3%. Consider `CC1COCCN1C(=O)c1cccc(OCc2cscn2)c1` (centres undefined), for which the cytotoxicity at 10 µM is -9.93%. On to `Cn1cccc1C(=O)N1CCC2(CC1)COC(COc1ccccn1)C2` (centres undefined), for which the cytotoxicity at 10 µM amounted to 1.48%.

For the compound `CN(C)CCOCC1CN(C(=O)c2cccn2C)Cc2ccnn2C1` (centres undefined), the cytotoxicity at 10 µM worked out at 13.5%. For `CN(C)CCN1CCOCC2(CCN(Cc3ccc[nH]3)CC2)C1`, the cytotoxicity at 10 µM was found to be 0.626%. Consider `CN(Cc1cncnc1)[C@@H]1CN(C(=O)C2CC2)[C@@H]2CCCO[C@H]12`, for which the cytotoxicity at 10 µM is -112%. As to `CC(=O)Nc1ccc(CN2C[C@@H]3CC[C@H]2CN(c2ncccn2)C3)cc1`, the cytotoxicity at 10 µM is -0.0298%.
